Experimental data from paper PMC11975418 (Nature medicine, 2023).

How the values were obtained:
[1] = test system: C57BL/6J mice; assay: Spontaneous pain; assay type: in vivo, mouse
[2] = test system: DRG neurons; assay: Mitochondrial function; assay type: in vivo, mouse
[3] = test system: C57BL/6J mice; assay: Mechanical allodynia of hind paws; assay type: in vivo, mouse; settings: 30 mg/kg ACY-1215 co-administered with 0.3 or 1 mg/kg IACS-010759
[4] = test system: C57BL/6J mice; assay: Sensorimotor function; assay type: in vivo, mouse
[5] = test system: C57BL/6J mice; assay type: in vivo, mouse; settings: 30 mg/kg ACY-1215 co-administered with IACS-010759
[6] = Plasma lactate in NSG and B6 mice; assay type: in vivo, mouse; settings: escalating doses
[7] = Plasma IACS-010759 exposure versus venous lactate in AML and Solid Tumor cohorts; assay type: in vivo, human
[8] = Solid Tumor trial; assay type: in vivo, human; settings: for Average highest lactate level during OXPHOS: Solid Tumors
[9] = test system: AML blasts; assay: Seahorse oxygen consumption rate of AML blasts from treated patients; assay type: cell-based, human
Outline: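 Fresh heparinised patient blood was mixed with equal-volume EasySep buffer and depleted of CD3/CD19-positive cells with an antibody cocktail. Isolated blasts were counted and used immediately for Seahorse basal and maximal OCR, normalised to cell number, with 2–6 technical replicates. Sampling was pre-dose (C1D1), after one week (C1D7/C1D14) and during extended dosing (C1D15/21/28). A two-sided paired t-test was used.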

[10] = test system: ATF3; assay: ATF3 expression in DRG; assay type: in vivo, mouse; settings: 1 or 5 mg/kg
Outline: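 Mice received test compound (1 or 5 mg/kg) or vehicle orally, once daily, 5 days on/2 off, then another 5 days. DRG were taken 12 days after the last dose and processed as PFA-fixed, OCT-embedded 14 μm frozen sections. Sections were incubated overnight with anti-ATF3 (1:500) in PBS with 2% donkey serum and 0.1% saponin, then Alexa 594 secondary and DAPI. Imaging was confocal. Positive control was spared-nerve-injury DRG; staining was repeated three times.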

[11] = test system: mitochondrial complex I; settings: by binding the ND1 subunit at the entrance to the quinone binding channel; cited from earlier work
[12] = Human plasma concentrations of IACS-010759; assay type: in vivo
Outline: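 Patient plasma (50 μL) was extracted with acetonitrile containing diclofenac internal standard, vortexed 10 min and spun 2000 g for 10 min. Extract was diluted 1:1 with water for LC-MS/MS with the column at 40 °C. MRM transitions were m/z 563.1>172.1 for analyte and 295.9>151.2 for standard. The method was validated over 0.05–50.0 ng/mL.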

[13] = test system: AML blasts; assay: Ratio of mitochondrial to genomic DNA in AML blasts; assay type: cell-based, human; settings: pre- vs post-dose Day 16/21/27/28; p=0.04
[14] = test system: C57BL/6J mice; assay: Intraepidermal nerve fiber density in hind paw skin; assay type: in vivo, mouse; settings: highest dose
Outline: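 Male C57BL/6J mice were given vehicle (0.5% methylcellulose) or 1 or 5 mg/kg test compound by oral gavage once daily, 5 days on/2 off, then a further 5 days on. Glabrous hind paw skin was collected 12 days after the final dose. PGP9.5-stained fibres crossing the collagen-stained dermal–epidermal junction were counted by confocal microscopy as IENFs/mm, five random images per mouse. n=12/8/8; one-way ANOVA with Dunnett's; mean ± SE.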

[15] = test system: blasts from the spleen of NSG mice; assay: Baseline OCR of blasts from the spleen of NSG mice; assay type: in vivo, mouse; settings: 0.1 and 0.3 mg/kg, 5-days on/2-days off
Outline: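 Female NSG mice received 250 cGy cesium irradiation 24 h before tail-vein injection of 0.5 × 10^5 AML PDX cells. Mice were randomized (n=9/group) to vehicle (0.5% methylcellulose) or 0.1, 0.3, 1 or 5 mg/kg test compound, 5 days on/2 days off. Spleens were taken at euthanasia for baseline OCR of blasts. N=5 biologically independent samples; two-sided unpaired t-test.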

[16] = test system: advanced solid tumors; assay: Solid Tumor trial: response by RECISTv1.1; assay type: in vivo, human
[17] = AML trial; assay type: in vivo, human; settings: for Average highest lactate level during OXPHOS: AML
Outline: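 Both trials graded adverse events with NCI CTCAE v4.03. In the AML trial, all patients had close monitoring of lactate, blood pH and electrolytes. Patients with lactate >4 mmol/L, pH <7.30 and symptoms were hospitalised for at least 24 h. Dose-limiting lactic acidosis was lactate >4.0 mmol/L, pH <7.35, low CO2, raised anion gap and/or symptoms, confirmed by arterial sampling.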

[18] = test system: relapsed/refractory AML; assay: AML trial: response by European LeukemiaNet 2017; assay type: in vivo, human; settings: n=17
Outline: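 Relapsed/refractory AML patients were dosed by cohort. Cohorts 1–2 got 0.5 or 1.0 mg on Day 1 and Day 8 of cycle 1, then daily in later cycles. Cohorts 3–4 got induction of 2.0 or 2.5 mg daily on Days 1–7. Maintenance followed at 0.5 mg once weekly (cohort 3) or 1.0 mg thrice weekly (cohort 4).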

[19] = test system: PDX AML-04030094 model; assay: Survival of AML PDX mice; assay type: in vivo, mouse; settings: 1 mg/kg oral, 5-days on/2-days off, NSG AML PDX mice
[20] = test system: AML blasts; assay: Intracellular metabolites in AML blasts; assay type: cell-based, human
[21] = 30 mg/kg ACY-1215 co-administered with IACS-010759
[22] = end of the first 7-day QD dosing vs pre-treatment
[23] = blasts from Patient 17 (highest exposure), p<0.01

SMILES: O=C(CCCCCCNC(=O)c1cnc(N(c2ccccc2)c2ccccc2)nc1)NO [ACY-1215, reference compound]
- effect on IACS-010759-induced spontaneous pain [1, 21]: prevented
- effect on IACS-010759-induced reduction of OCR in the DRG [2, 21]: did not prevent
- effect on IACS-010759-induced mechanical allodynia [3]: significantly attenuated
- effect on IACS-010759-induced sensorimotor deficits [4, 21]: prevented
- effect on IACS-010759-induced damage to the myelin of the sciatic nerve [5]: prevented

SMILES: Cc1nc(-c2nc(-c3ccc(OC(F)(F)F)cc3)no2)nn1Cc1cccc(N2CCC(S(C)(=O)=O)CC2)c1 [IACS-010759]
- plasma lactate ([6]; C56Bl6 mice): elevated by all doses
- plasma lactate ([6]; NSG mice): only elevated by the 5 mg/kg dose
- spontaneous pain: time in the chamber associated with pain relief ([1]; IACS-010759-treated vs vehicle-treated mice): spent significantly more time in the chamber associated with pain relief
- drug exposure associated with increased probability of elevated lactate ([7]; equivalent of the nM value): > 4.5 ng/mL
- drug exposure associated with increased probability of elevated lactate ([7]; plasma IACS-010759, AML and Solid Tumor cohorts): > 8 nM
- patients with grade 1–3 peripheral neuropathy ([8]; Solid Tumor trial): 11 patients
- grade 1–2 TRAE: myalgia ([8]; Solid Tumor trial patients): 30%
- grade 1–2 TRAE: peripheral neuropathy ([8]; Solid Tumor trial patients): 35%
- grade 1–2 TRAE: vomiting ([8]; Solid Tumor trial patients): 30%
- grade ≥3 TRAE: elevated blood lactate ([8]; Solid Tumor trial patients): 9%
- grade ≥3 TRAE: nausea ([8]; Solid Tumor trial patients): 9%
- grade ≥3 TRAE: peripheral neuropathy ([8]; Solid Tumor trial patients): 4%
- painful neuropathy ([8]; Solid Tumor trial patients): not observed
- Average highest lactate level during OXPHOS ([8]; NP (N=11)): 4.5 mmol/L
- Average highest lactate level during OXPHOS ([8]; Non-NP (N=12)): 2.6 mmol/L
- patients with >25% reduction in baseline OCR in blasts [9, 22]: 6/12
- patients with >25% reduction in maximal OCR in blasts [9, 22]: 8/12
- patients in whom the decrease in baseline OCR was not maintained ([9]; extended dosing, among patients with >25% reduction): 2/6
- expression of ATF3 [10]: did not increase
- inhibition of mitochondrial complex I [11]: selectively inhibited mitochondrial complex I
- maintenance of plasma levels of ≥20 nM ([12]; AML and Solid Tumor trials, all dosing schedules): not maintained with any dosing schedule
- terminal half-life ([12]; plasma, patients): approximately 16 hours
- ratio between mitochondrial and genomic DNA in blasts [13]: significant increase
- intraepidermal nerve fiber density (IENF) in hind paw skin [14]: reduced intraepidermal nerve fiber density
- modulation of baseline OCR [15]: induced moderate modulation of baseline OCR
- OCR in dorsal root ganglia ([2]; 3–4 hours and 5 weeks after the last dose): dose-dependently inhibited OCR
- patients with best response of RECISTv1.1 stable disease [16]: eight
- balance and fine motor function ([4]; beam walk test, vs vehicle-treated mice): significant decrease in balance and fine motor function
- recommended phase 2 dose (RP2D) ([17]; AML and Solid Tumor trials): no RP2D was established
- grade 1–2 TRAE: elevated blood lactate ([17]; AML trial patients): 35%
- grade 1–2 TRAE: myalgia ([17]; AML trial patients): 6%
- grade 1–2 TRAE: peripheral neuropathy ([17]; AML trial patients): 12%
- grade ≥3 TRAE: peripheral neuropathy ([17]; AML trial patients): 6%
- Average highest lactate level during OXPHOS ([17]; NP (N=6)): 3.9 mmol/L
- Average highest lactate level during OXPHOS ([17]; Non-NP (N=11)): 3.0 mmol/L
- response (European LeukemiaNet 2017) [18]: No patient in the AML trial responded
- extension of median survival [19]: 7 days
- NAD+ levels ([20]; blasts from Patient 16): did not affect
- intracellular NMP, NDP and NTP levels ([20]; blasts from Patient 16 (weakest exposure)): did not affect levels of NMP, NDP, and NTP
- intracellular NMP and NDP levels [20, 23]: significantly increased
- intracellular NTP levels [20, 23]: significantly decreased
- NAD+ levels ([20]; blasts from Patient 17, p = 0.03): NAD+ levels significantly decreased
- NAD+ levels ([20]; blasts from Patient 19): NAD+ levels significantly increased
- intracellular NTP levels ([20]; blasts from Patient 19 (lower exposure), p<0.05): significantly reduced NTP levels
